Measurements gathered from unrelated publications.
Each line is one published result; the experiments were not run side by side.
Target: Serine/threonine-protein kinase N1 (PKN1, Homo sapiens, UniProt Q16512)

Compound | test | conditions | quantity | result
FC(F)(F)c1ccc2c(c1)nc(-c1cccnc1)n2C1CC1 | cell-free assay, competition with immobilised ligand | 1 µM | remaining binding | 100%
Cl.OC1CCC(Nc2ncc3nc(Nc4c(F)cc(F)cc4F)n(C4CCOC4)c3n2)CC1 (centres unmarked) | enzyme activity, inhibitor | 1 µM | activity vs control | 98%
C[C@H]1CCN(c2nccc(-c3cnn4ncccc34)n2)C1 | binding | 1 µM | remaining binding | 100%
Cc1ccc(NC(=O)c2ccc(CN3CCN(C)CC3)cc2)cc1Nc1nc(-c2cccnc2)cs1 | cell-free assay | 0.5 µM | remaining signal | 99.3%
C[C@@]1(Cc2ccc(C#N)cc2)C(=O)N(c2cc(Cl)cc(Cl)c2)c2ncc(C(=O)NC3(c4nc(C5CCC5)no4)CC3)n21 | cell-free assay, competition with immobilised ligand | 1 µM | remaining binding | 100%
Cn1c2c(c3ccc(Cl)c(Cl)c31)C(C#N)C1(CCCC1)NC2=O (centres unmarked) | thermal stability, DSF | 10 µM | ΔTm | -0.5 °C
CCCCN(CCCC)C(=O)CN1C[C@H](c2cc(OC)c3c(c2)OCO3)[C@@H](C(=O)O)[C@@H]1CC(C)(C)CCC | cell-free assay, competition with immobilised ligand | 1 µM | remaining binding | 100%
COc1cc2ncnc(Nc3ccc(Oc4ccccc4)cc3C)c2cc1OC | enzyme activity, inhibitor | 1 µM | inhibition | 4%
CN(C)C1CCN(CC#Cc2nn(C3CCCC3)c3nc(NCc4ccccc4)ncc23)C1 (centres unmarked) | enzyme activity, inhibitor, FRET | 1 µM | inhibition | 1%
Oc1ccc(-c2nc(-c3ccncc3)c(-c3ccc(F)cc3)[nH]2)cc1 | cell-free assay | 0.5 µM | remaining signal | 78.9%
CC(=O)c1cnc2ccc(-c3cc(Cl)c(O)c(Cl)c3)nc2c1N[C@H]1CC[C@H](CN(C)C)CC1 | enzyme activity, inhibitor | 1 µM | activity vs control | 0%
COc1cc(-c2cc(-c3ccc(N4CCNCC4)cc3)cnc2C)cc(OC)c1OC | enzyme activity, inhibitor | 1 µM | inhibition | 6%
O=S(=O)(c1cccc2cnccc12)N1CCCNCC1 | cell-free assay | 0.5 µM | remaining signal | 40.5%
CC(C)NC[C@@H](C(=O)N1CCN(c2ncnc3c2[C@H](C)C[C@H]3O)CC1)c1ccc(Cl)cc1 | enzyme activity, inhibitor | 1 µM | activity vs control | 1%
O=C1NC(=O)c2cc(Nc3ccc(F)cc3)c(Nc3ccc(F)cc3)cc21 | cell-free assay | 0.5 µM | remaining signal | 97.7%
Cc1c(NC(=O)c2cc3c(s2)CCCC3)cccc1-c1cn(C)c(=O)c(Nc2ccc([C@@H]3C(=O)N(C)CCN3C)cc2)n1 | enzyme activity, inhibitor | 1 µM | activity vs control | 76%
O=C(Nc1cnn(-c2csc(C(=O)NC3COC3)c2)c1)Nc1ccccc1Cl | enzyme activity, inhibitor | 5 µM | remaining activity | 110%
Cn1cncc1C1=CN(c2ncnc3[nH]cnc23)CCS1 | enzyme activity, inhibitor, radiometric | 2 µM | inhibition | 87.7%
C[S+]([O-])c1ccc(-c2nc(-c3ccncc3)c(-c3ccc(F)cc3)[nH]2)cc1 (centres unmarked) | cell-free assay | 0.5 µM | remaining signal | 96.5%

Compound | test | conditions | quantity | result
CC(=O)c1c(C)c2cnc(Nc3ccc(N4CCNCC4)cn3)nc2n(C2CCCC2)c1=O.Cl | enzyme activity, inhibitor | 1 µM | activity vs control | 96%
C[C@H](NC(=O)c1cnc2n1[C@](C)(Cc1ccc(C#N)cc1)C(=O)N2c1cc(Cl)c(F)c(Cl)c1)C(=O)NC1(c2ccccn2)CC1 | cell-free assay, competition with immobilised ligand | 1 µM | remaining binding | 100%
CCOc1cc(-c2nncn2C)ccc1Nc1ncc2cc(C)nc(NCC(C)(C)C)c2n1 | enzyme activity, inhibitor, FRET | 1 µM | inhibition | < 15%
Cl.Cl.O=C(NCCCNc1nc(Nc2cccc(CN3CCOCC3)c2)ncc1C1CC1)C1CCC1 | enzyme activity, inhibitor | 1 µM | activity vs control | 52%
O=C(CSc1nc2nccnc2c(=O)n1CCc1ccccc1)Nc1nccs1 | enzyme activity, inhibitor | 10 µM | inhibition | 4%
Cc1ccc(C(=O)Nc2ccc(CN3CCN(C)CC3)c(C(F)(F)F)c2)cc1C#Cc1cnc2cccnn12 | enzyme activity, inhibitor | 23.5 nM | remaining activity | 100%
CN1CC(Oc2cnc(C#N)cc2-c2ccn3nc(NC(=O)C4CC4)cc3c2)C1 | enzyme activity, inhibitor | 1 µM | inhibition | -9%
CC/C(=N\NC(=O)NCc1cccc(O)c1)c1ccc(O)c(C)c1O | enzyme activity, inhibitor | 0.1 µM | inhibition | 29.1%
CC(C)(C)c1nc(-c2cccc(NS(=O)(=O)c3c(F)cccc3F)c2F)c(-c2ccnc(N)n2)s1 | enzyme activity, inhibitor, radiometric | 1 µM | remaining activity | 101%
CS(=O)(=O)NCC[C@H](NC(=O)c1cncc2c1cnn2-c1ccc(F)cc1)c1ccnc(S(C)(=O)=O)c1 | cell-free assay, competition with immobilised ligand | 1 µM | remaining binding | 100%
CCN1CCC2(CC1)NC(=O)c1c(c3ccc(Cl)c(Cl)c3n1C)C2C#N (racemic) | thermal stability, DSF | 10 µM | ΔTm | 1 °C
COc1cc(-c2cn(C3CCc4c(F)cccc4N(CC(F)(F)F)C3=O)nn2)ccc1-n1cnc(C)c1 (centres unmarked) | cell-free assay, competition with immobilised ligand | 1 µM | remaining binding | 96%
COc1cccc2c(NCc3ccccc3)nc(-n3c(N)nc4ccccc43)nc12 | target engagement in cells, inhibitor, chemoproteomics | 20 mM | inhibition | 0.9%
CCCOc1ccc([C@H]2[C@H](C(=O)O)[C@@H](c3ccc4c(c3)OCO4)CN2CC(=O)Nc2c(CC)cccc2CC)cc1 | cell-free assay, competition with immobilised ligand | 1 µM | remaining binding | 87%
COc1cc(Cl)c(C(=O)N[C@@H](CN[C@H]2CC[C@@H](N)CC2)Cc2ccc(C#N)cc2)cc1-c1ccc(CN[C@H](C)c2ccc(C)cc2)o1 | enzyme activity, inhibitor | 1 µM | remaining activity | 108%
COc1ncc(Nc2ncc([C@@H](C)N3CCN(S(C)(=O)=O)CC3)cc2-c2nc(C)nc(N)n2)cc1F | enzyme activity, inhibitor | 1 µM | activity vs control | 94%
CN(C(=O)c1ccccc1)c1cc(N(C)c2ccc3c(c2)CCc2ccc(C(=O)NCCN4CCOCC4)cc2C3=O)ccc1F | cell-free assay, competition with immobilised ligand | 1 µM | remaining binding | 100%
O=C(Nc1cnn2ccc(N3CCC[C@@H]3c3cc(F)ccc3F)nc12)N1CC[C@H](O)C1 | enzyme activity, inhibitor | 1 µM | activity vs control | 94%
Cn1c2c(Cl)c(Cl)ccc2c2cc[nH]c(=O)c21 | thermal stability, DSF | 10 µM | ΔTm | 0.9 °C
